Assay results reported in ChEMBL document CHEMBL1147951, “Synthesis and antimicrobial activity of symmetrical two-tailed dendritic tricarboxylato amphiphiles” (2007).
In brackets after ≈: the same amount, converted by molar mass.

Tests used:
Type in all cases: functional
Klebsiella pneumoniae = test: Antimicrobial activity against Klebsiella pneumoniae by broth microdilution assay
Method in brief: (§1)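 Strains were E. coli strain C (ATCC 13706) and K. pneumoniae ATCC 4352, grown from a single colony in 1/10-strength BHI broth + 0.2% sucrose and adjusted with buffered saline gelatin to McFarland No. 1. Twofold dilution series of compound in triethanolamine/water used doubled medium and inoculum volumes. Plates were incubated at 37 °C and turbidity was scored visually on day 7. MIC, run in triplicate, was the lowest concentration giving a prominent visible turbidity decrease.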

Aspergillus niger = test: Antimicrobial activity against Aspergillus niger by broth microdilution assay
Method in brief: (§2)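 Compounds were dissolved in aqueous triethanolamine (stock pH 8–9) and serially diluted twofold in 1/10-strength BHI broth + 0.2% sucrose. Inocula were adjusted with buffered saline gelatin to McFarland No. 1; for A. niger, spores were scraped from PDA. Plates were incubated at 30 °C and turbidity was scored visually on day 4. MIC, run in triplicate, was the lowest concentration giving a prominent visible decrease in turbidity.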

[1] = system: Mycolicibacterium smegmatis; test: Antimicrobial activity against Mycobacterium smegmatis by broth microdilution assay
Method in brief: (§3)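 Strains were L. plantarum ATCC 14917, precultured in TSB, and M. smegmatis ATCC 607, precultured in Middlebrook 7H9. Inocula were diluted with buffered saline gelatin to McFarland No. 1. Twofold dilutions of compound in aqueous triethanolamine were made in 1/10-strength BHI broth + 0.2% sucrose and mixed with an equal volume of inoculum. Plates were incubated at 30 °C and scored visually for turbidity on day 4. MIC was determined in triplicate.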

Micrococcus luteus = test: Antimicrobial activity against Micrococcus luteus by broth microdilution assay; method in brief: as §2
Cryptococcus neoformans = test: Antimicrobial activity against Cryptococcus neoformans by broth microdilution assay; method in brief: as §2
Saccharomyces cerevisiae = test: Antimicrobial activity against Saccharomyces cerevisiae by broth microdilution assay; method in brief: as §2
Candida albicans = test: Antimicrobial activity against Candida albicans by broth microdilution assay; method in brief: as §2
[2] = system: Lactiplantibacillus plantarum; test: Antimicrobial activity against Lactobacillus plantarum by broth microdilution assay; method in brief: as §3
Escherichia coli = test: Antimicrobial activity against Escherichia coli by broth microdilution assay; method in brief: as §1
Staphylococcus aureus [3] = test: Antimicrobial activity against Staphylococcus aureus by broth microdilution assay
Method in brief: (§4)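 Twofold dilution series of amphiphile (dissolved in aqueous triethanolamine, pH 8–9) in 1/10-strength Brain Heart Infusion Broth with 0.2% sucrose. Inoculum from a single-colony broth culture, diluted with buffered saline gelatin to No. 1 McFarland turbidity. Incubated at 30 °C; turbidity scored visually on day 4. MIC = lowest concentration giving a prominent visible decrease in turbidity; triplicate.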

Staphylococcus aureus [4] = test: Antimicrobial activity against methicillin-resistant Staphylococcus aureus by broth microdilution assay; method in brief: as §4

Structure (SMILES) | MIC (Klebsiella pneumoniae) [µM] | MIC (Aspergillus niger) [µM] | MIC [1] [µM] | MIC (Micrococcus luteus) [µM] | MIC (Cryptococcus neoformans) [µM] | MIC (Saccharomyces cerevisiae) [µM] | MIC (Candida albicans) [µM] | MIC [2] [µM] | MIC (Escherichia coli) [µM] | MIC (Staphylococcus aureus [3]) [µM] | MIC (Staphylococcus aureus [4]) [µM]
CCCCCCCCCC(CCCCCCCCC)NC(=O)NC(CCC(=O)O)(CCC(=O)O)CCC(=O)O | > 11000 | 2800 (≈ 1560 µg/mL) | 350 (≈ 195 µg/mL) | > 11000 | 64 (≈ 35.6 µg/mL) | 2800 (≈ 1560 µg/mL) | > 11000 | 5600 (≈ 3120 µg/mL) | 350 (≈ 195 µg/mL) |  | 
CCCCCCCCCCCCC(CCCCCCCCCCCC)NC(=O)NC(CCC(=O)O)(CCC(=O)O)CCC(=O)O | > 9800 | 9800 (≈ 6280 µg/mL) | 1200 (≈ 769 µg/mL) | > 9800 | 6.9 (≈ 4.42 µg/mL) | 610 (≈ 391 µg/mL) | > 9800 | 9800 (≈ 6280 µg/mL) | 2400 (≈ 1540 µg/mL) | > 9800 | 
CCCCCCCN(CCCCCCC)C(=O)NC(CCC(=O)O)(CCC(=O)O)CCC(=O)O | > 1200 | 800 (≈ 389 µg/mL) | 3200 (≈ 1560 µg/mL) | 6400 (≈ 3110 µg/mL) | 1200 (≈ 584 µg/mL) | 800 (≈ 389 µg/mL) | 1600 (≈ 779 µg/mL) | 6400 (≈ 3110 µg/mL) | 3200 (≈ 1560 µg/mL) | > 13000 | 3200 (≈ 1560 µg/mL)
CCCCCCCCN(CCCCCCCC)C(=O)NC(CCC(=O)O)(CCC(=O)O)CCC(=O)O | > 1100 | 380 (≈ 196 µg/mL) | 1500 (≈ 772 µg/mL) | 3000 (≈ 1540 µg/mL) | 550 (≈ 283 µg/mL) | 380 (≈ 196 µg/mL) | 190 (≈ 97.8 µg/mL) | 1500 (≈ 772 µg/mL) | 760 (≈ 391 µg/mL) | > 12000 | 3000 (≈ 1540 µg/mL)
CCCCCCCCCCCN(CCCCCCCCCCC)C(=O)NC(CCC(=O)O)(CCC(=O)O)CCC(=O)O | > 950 | 10000 (≈ 5990 µg/mL) | 650 (≈ 389 µg/mL) | 10000 (≈ 5990 µg/mL) | > 950 | 5200 (≈ 3110 µg/mL) | > 10000 | 10000 (≈ 5990 µg/mL) | 2600 (≈ 1560 µg/mL) | > 10000 | 10000 (≈ 5990 µg/mL)
CCCCCCCC(CCCCCCC)NC(=O)NC(CCC(=O)O)(CCC(=O)O)CCC(=O)O | > 12000 | 6200 (≈ 3100 µg/mL) | 3100 (≈ 1550 µg/mL) | > 12000 | 1100 (≈ 551 µg/mL) | 6200 (≈ 3100 µg/mL) | 3100 (≈ 1550 µg/mL) | 6200 (≈ 3100 µg/mL) | 3100 (≈ 1550 µg/mL) |  | 
CCCCCCCCCCCC(CCCCCCCCCCC)NC(=O)NC(CCC(=O)O)(CCC(=O)O)CCC(=O)O | > 10000 | 10000 (≈ 6130 µg/mL) | 640 (≈ 392 µg/mL) | > 10000 | 7.2 (≈ 4.41 µg/mL) | 1300 (≈ 797 µg/mL) | > 10000 | 10000 (≈ 6130 µg/mL) | 2500 (≈ 1530 µg/mL) | > 10000 | 
CCCCCCCCCCCCCCCCCCNC(=O)NC(CCC(=O)O)(CCC(=O)O)CCC(=O)O | 260 (≈ 141 µg/mL) | 1400 (≈ 760 µg/mL) | 33 (≈ 17.9 µg/mL) | > 12000 | 90 (≈ 48.8 µg/mL) | 130 (≈ 70.6 µg/mL) | 1400 (≈ 760 µg/mL) | 1400 (≈ 760 µg/mL) | 130 (≈ 70.6 µg/mL) | 1400 (≈ 760 µg/mL) | 720 (≈ 391 µg/mL)
CCCCCCCCCCCCCCCCCCCCNC(=O)NC(CCC(=O)O)(CCC(=O)O)CCC(=O)O | 250 (≈ 143 µg/mL) | 680 (≈ 388 µg/mL) | 62 (≈ 35.4 µg/mL) | > 11000 | 2700 (≈ 1540 µg/mL) | 120 (≈ 68.5 µg/mL) | 2700 (≈ 1540 µg/mL) | 1400 (≈ 799 µg/mL) | 62 (≈ 35.4 µg/mL) | 1400 (≈ 799 µg/mL) | 1400 (≈ 799 µg/mL)
CCCCCCCCC(CCCCCCCC)NC(=O)NC(CCC(=O)O)(CCC(=O)O)CCC(=O)O | > 12000 | 5900 (≈ 3120 µg/mL) | 1500 (≈ 793 µg/mL) | > 12000 | 270 (≈ 143 µg/mL) | 3000 (≈ 1590 µg/mL) | 740 (≈ 391 µg/mL) | 5900 (≈ 3120 µg/mL) | 1500 (≈ 793 µg/mL) |  | 
CCCCCCCCCCCCCCNC(=O)NC(CCC(=O)O)(CCC(=O)O)CCC(=O)O | 290 (≈ 141 µg/mL) | 6400 (≈ 3110 µg/mL) | 580 (≈ 282 µg/mL) | > 13000 | 1600 (≈ 779 µg/mL) | 580 (≈ 282 µg/mL) | 1600 (≈ 779 µg/mL) | 6400 (≈ 3110 µg/mL) | 290 (≈ 141 µg/mL) | 6400 (≈ 3110 µg/mL) | 6400 (≈ 3110 µg/mL)
CCCCCCCCCCN(CCCCCCCCCC)C(=O)NC(CCC(=O)O)(CCC(=O)O)CCC(=O)O | > 1000 | 11000 (≈ 6280 µg/mL) | 680 (≈ 388 µg/mL) | 11000 (≈ 6280 µg/mL) | 62 (≈ 35.4 µg/mL) | 2700 (≈ 1540 µg/mL) | > 11000 | 11000 (≈ 6280 µg/mL) | 2700 (≈ 1540 µg/mL) | > 11000 | 11000 (≈ 6280 µg/mL)
CCCCCCCCCCC(CCCCCCCCCC)NC(=O)NC(CCC(=O)O)(CCC(=O)O)CCC(=O)O | > 11000 | 11000 (≈ 6430 µg/mL) | 330 (≈ 193 µg/mL) | > 11000 | 15 (≈ 8.77 µg/mL) | 2700 (≈ 1580 µg/mL) | > 11000 | 5300 (≈ 3100 µg/mL) | 2700 (≈ 1580 µg/mL) |  | 
CCCCCCCCCCCCCCCCCCCCCCNC(=O)NC(CCC(=O)O)(CCC(=O)O)CCC(=O)O | 470 (≈ 281 µg/mL) | 5200 (≈ 3110 µg/mL) | 120 (≈ 71.9 µg/mL) | > 10000 | 5200 (≈ 3110 µg/mL) | 30 (≈ 18 µg/mL) | 2600 (≈ 1560 µg/mL) | 950 (≈ 569 µg/mL) | 120 (≈ 71.9 µg/mL) | 1300 (≈ 779 µg/mL) | 1300 (≈ 779 µg/mL)
CCCCCCCCCCCCCCCCNC(=O)NC(CCC(=O)O)(CCC(=O)O)CCC(=O)O | 280 (≈ 144 µg/mL) | 3000 (≈ 1540 µg/mL) | 140 (≈ 72.1 µg/mL) | > 12000 | 47 (≈ 24.2 µg/mL) | 550 (≈ 283 µg/mL) | 47 (≈ 24.2 µg/mL) | 6100 (≈ 3140 µg/mL) | 140 (≈ 72.1 µg/mL) | 760 (≈ 391 µg/mL) | 6100 (≈ 3140 µg/mL)
CCCCCCCCCN(CCCCCCCCC)C(=O)NC(CCC(=O)O)(CCC(=O)O)CCC(=O)O | > 1000 | 5800 (≈ 3150 µg/mL) | 1400 (≈ 760 µg/mL) | 12000 (≈ 6510 µg/mL) | 260 (≈ 141 µg/mL) | 720 (≈ 391 µg/mL) | > 12000 | 12000 (≈ 6510 µg/mL) | 1400 (≈ 760 µg/mL) | > 12000 | 12000 (≈ 6510 µg/mL)
